Each structure is given as a SMILES string. Active and inactive are the calls of the source. No cut-off for these calls is given here.

The target of series [1] is T1, DNA repair protein REV1 (Homo sapiens) (UniProt Q9UBZ9).
T1 sequence (whole entry): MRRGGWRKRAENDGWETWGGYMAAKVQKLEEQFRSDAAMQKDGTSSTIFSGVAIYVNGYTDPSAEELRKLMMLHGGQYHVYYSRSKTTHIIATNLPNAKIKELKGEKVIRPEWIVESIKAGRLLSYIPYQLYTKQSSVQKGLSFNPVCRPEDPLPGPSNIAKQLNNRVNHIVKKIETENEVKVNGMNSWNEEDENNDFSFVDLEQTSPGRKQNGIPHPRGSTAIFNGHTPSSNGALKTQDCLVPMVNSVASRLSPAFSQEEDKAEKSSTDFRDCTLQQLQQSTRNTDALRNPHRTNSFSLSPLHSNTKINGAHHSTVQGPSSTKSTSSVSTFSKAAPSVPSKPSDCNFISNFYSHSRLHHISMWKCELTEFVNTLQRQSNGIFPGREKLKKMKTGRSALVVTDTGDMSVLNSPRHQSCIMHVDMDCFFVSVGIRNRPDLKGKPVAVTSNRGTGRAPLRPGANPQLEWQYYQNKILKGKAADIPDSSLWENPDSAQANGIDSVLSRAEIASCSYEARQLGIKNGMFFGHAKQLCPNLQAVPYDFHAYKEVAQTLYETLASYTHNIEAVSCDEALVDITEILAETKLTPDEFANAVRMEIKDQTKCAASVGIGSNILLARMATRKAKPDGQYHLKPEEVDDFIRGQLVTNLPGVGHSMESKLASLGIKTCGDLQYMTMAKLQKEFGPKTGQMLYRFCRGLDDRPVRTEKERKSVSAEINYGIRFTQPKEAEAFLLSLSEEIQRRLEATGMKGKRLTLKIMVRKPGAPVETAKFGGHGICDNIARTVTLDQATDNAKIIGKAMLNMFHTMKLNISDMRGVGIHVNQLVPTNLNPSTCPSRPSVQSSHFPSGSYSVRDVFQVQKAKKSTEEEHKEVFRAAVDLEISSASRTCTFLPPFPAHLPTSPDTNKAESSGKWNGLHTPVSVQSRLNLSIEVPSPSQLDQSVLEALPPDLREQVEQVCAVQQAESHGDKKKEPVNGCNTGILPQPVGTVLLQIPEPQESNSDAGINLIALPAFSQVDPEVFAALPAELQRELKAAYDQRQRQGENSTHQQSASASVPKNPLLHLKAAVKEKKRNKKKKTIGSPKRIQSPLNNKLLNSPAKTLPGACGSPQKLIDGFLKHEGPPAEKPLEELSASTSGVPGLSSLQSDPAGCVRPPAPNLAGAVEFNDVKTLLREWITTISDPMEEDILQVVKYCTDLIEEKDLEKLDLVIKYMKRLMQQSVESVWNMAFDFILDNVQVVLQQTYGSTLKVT
Briefly: Inhibition of REV1 in human HeLa cells assessed as reduction in 2.5 J/m2 UV light-induced cyclopyrimidine dimer removal at 150 uM by epi-fluorescence microscopic analysis. The series is classed as cell-based. Summed up: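 HeLa cells on coverslips given 0 or 2.5 J/m² UVC (254 nm), then DMSO or 150 µM compound. Fixed at time points up to 24 h, denatured in 2 M HCl and stained with anti-CPD (TDM-2). Epifluorescence mean green intensity per DAPI-defined nucleus; two-tailed t-test.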

In series [2] the test system is U2OS. As to the kind of experiment: Cytotoxicity against human U2OS cells assessed as reduction in colony formation at 75 uM incubated for 24 hrs followed by culture medium replacement with fresh medium and measured after 7 days by crystal violet staining based assay relative to control. The series is classed as cell-based. The gist of the method: (§1)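 U2OS cells, 300 per well, settled overnight, then given cisplatin or 4-hydroxycyclophosphamide at the stated final level. After 24 h, compound or DMSO added; medium replaced after another 24 h and cells grown 7 days. Formaldehyde fixation, 0.5% crystal violet staining, colonies of more than ~40 cells counted; triplicates, survival set to 1 for vehicle (saline for cisplatin, DMSO for 4-HC).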

Series [3] addresses T1, DNA repair protein REV1 (Homo sapiens). As to the kind of experiment: Inhibition of REV1 in human WTK1 cells assessed as suppression of 0 to 128 J/m2 UV light-induced HPRT gene mutation by measuring reduction in number of resistant clones at 150 uM dosed Immediately following UVC treatment and measured after 21 hrs. Summed up: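 WTK-1 cells cleansed (CHAT, then THC) and conditioned in horse serum; 2×10^6 cells given UVC 0–128 J/m², then DMSO or 150 µM compound for 21 h. Survival plated at 1.6 cells/well (PE0, PE6). After 5 days' expression, 5,000 cells/well in 0.5 µg/mL 6-thioguanine; colonies scored after 11–12 days; mutation frequency normalized to plating efficiency.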

Series [4] shares this target. As to the kind of experiment: Inhibition of REV1 in human U2OS cells assessed as potentiation of 4-hydroxycyclophosphamide-induced cytotoxicity by measuring reduction in colony formation at 75 uM incubated for 24 hrs after 24 hrs 4-hydroxycyclophosphamide-exposure followed by culture medium replacement with fresh medium and measured after 7 days by crystal violet staining based assay relative to control. Format: cell-based. The gist of the method: as §1

For series [5] the target is unchanged. As to the kind of experiment: Binding affinity to recombinant human REV1 UBM1/UBM2 domain (137 residues) expressed in Escherichia coli BL21(DE3) assessed as increase in NOE peaks at 200 uM by STD NMR spectral analysis. Summed up:
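STD NMR at 280 K with 10 µM protein and 200 µM compound. Saturation by a train of 30 ms Gaussian pulses for 4 s, on resonance at 0 ppm and off resonance at -40 ppm; 256 on/off FIDs recorded. REV1 UBM1-UBM2 expressed as for REV1 (His-tagged, Ni-NTA), tag removed by […].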

Series [6] shares this target. Briefly: Inhibition of UbPCNA binding to EGFP-tagged REV1 (unknown origin) expressed in human U2OS cells assessed as reduction in cisplatin-induced recruitment of EGFP-REV1 to PCNA foci on chromatin at 150 uM treated after 3.5 hrs cisplatin exposure and measured 6 hrs after post dose by immunostaining based confocal microscopic analysis. Format: cell-based. Summed up: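 U2OS cells transfected with pEGFP-REV1. Two days later, 33 µM cisplatin for 3.5 h, then released into DMSO or 150 µM compound for 6 h. CSK/Triton pre-extraction, PFA fixation, methanol, PCNA (PC10) immunostain, confocal imaging. Pearson coefficient of PCNA vs REV1 per DAPI-defined nucleus; n=32–37 cells, two-tailed t-test.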

Series [7] is described as follows: Solubility of the compound in sodium phosphate buffer at pH 7. The series is classed as physicochemical.
Series [8] in a line: Inhibition of biotin/Avi-tagged UbPCNA binding to recombinant human N-terminal His-tagged REV1 deletion mutant BRCT/UBM1/UBM2 domain expressed in Escherichia coli BL21(DE3) measured after 1 hr by AlphaScreen assay. Summed up:
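AlphaScreen with 200 nM biotin-AviTag-Ub-PCNA (enzymatically K164-ubiquitinated) and 40 nM N-His REV1 in PBS pH 7.4, 0.1% BSA, 0.05% Tween-20, with serial compound dilutions. Ni-chelate acceptor beads added, streptavidin donor beads after 1 h, read 1 h later; dose-response fitted on final concentrations.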
Background: In Alpha technology, singlet oxygen from a donor bead excites a nearby acceptor bead.

The target in series [9] is T1, DNA repair protein REV1 (Homo sapiens). Briefly: Inhibition of REV1 in human U2OS cells assessed as potentiation of cisplatin-induced cytotoxicity by measuring reduction in colony formation at 75 uM incubated for 24 hrs after 24 hrs cisplatin exposure followed by culture medium replacement with fresh medium and measured after 7 days by crystal violet staining based assay relative to control. Format: cell-based. The gist of the method:
as §1

The target is the same in series [10]. Briefly: Binding affinity to recombinant human REV1 UBM2 domain assessed as chemical shift changes by [1H,15N]-HSQC NMR spectral analysis. The gist of the method:
(§2)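 15N-labeled REV1 UBM2 in 20 mM sodium phosphate pH 7.0, 100 mM NaCl, titrated at protein:compound ratios 1:2, 1:4, 1:6, 1:8 and 1:10. 1H and 15N shifts of displaced peaks tracked at each point; weighted average shift δav(NH) = [(δH² + (δN/5)²)/2]^1/2 per backbone amide.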

The subject of series [11] is U2OS. Briefly: Cytotoxicity against human U2OS cells expressing EGFP-tagged REV1 (unknown origin) at 150 uM. Format: cell-based.
Series [12] addresses T1, DNA repair protein REV1 (Homo sapiens). Briefly: Binding affinity to recombinant human REV1 UBM2 domain assessed as chemical shift perturbations on alpha-helix at REV1 UBM2 to compound molar ratio of 1:10 by [1H,15N]-HSQC NMR spectral analysis. Summed up:
as §2

Turning to `O=C1CN(C(=O)CCc2cc(I)c(Oc3ccc(O)cc3)c(I)c2)CCN1`, the inhibition entry in series [1], in series [3] and in series [6] was “Active” throughout. Further, the “fold change (FC)” value in the series with U2OS [2] is 2; in series [4], 10; in series [9] it was 10. Moreover, in series [5], the outcome was Active. For the same compound, the solubility result in series [7] was “Insoluble”. Moreover, the IC50 in series [8] amounted to 3.4 µM.
For `Cl.O=C(CCc1cc(I)c(Oc2ccc(O)cc2)c(I)c1)N1CCNCC1`, the Activity result is “Dose-dependent effect” in series [10] and “Toxic” in the series on U2OS [11]. Besides, the outcome in [5] and in [12] was Active. In addition, the solubility entry in series [7] is reported as “Soluble”. For the same compound, in series [8], the IC50 is 9.7 µM.

The term IC50 denotes the concentration that inhibits the measured activity by half.
